Screens (PubChem BioAssay)
Compounds with a hit are over-represented: about 5.8% of the library has one in this group of screens.
Cl transport mod: modulates chloride dependent transport by human KCC2; KCC2 cells, thallium flux FluoZin-2 fluorescence; B-score of Tl+ flux slope (higher = more flux/activation; lower = inhibition) at 10 µM; 2.2% of 190,000 active; AID 1456;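 active = thallium flux slope and its plate-corrected score both differing from the plate sample mean at a set confidence after two filtering rounds, in either direction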;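 note: slope of fluorescence scaled to starting intensity during 10 to 20 s after thallium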
ROMK primary: modulators of human ROMK potassium channel; P48048; Tet-inducible ROMK, thallium flux fluorescence; actives lie on both sides; AID 1918; B-score at 10 µM; 2% of 130,000 active;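 active = signal ratio slope over the read window, or its plate-corrected B-score, at least 3 SD from the plate mean, either direction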;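 note: B-score of the F/F0 ratio slope over 7 to 12 s after thallium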
Target sequence (P48048 whole entry, looked up): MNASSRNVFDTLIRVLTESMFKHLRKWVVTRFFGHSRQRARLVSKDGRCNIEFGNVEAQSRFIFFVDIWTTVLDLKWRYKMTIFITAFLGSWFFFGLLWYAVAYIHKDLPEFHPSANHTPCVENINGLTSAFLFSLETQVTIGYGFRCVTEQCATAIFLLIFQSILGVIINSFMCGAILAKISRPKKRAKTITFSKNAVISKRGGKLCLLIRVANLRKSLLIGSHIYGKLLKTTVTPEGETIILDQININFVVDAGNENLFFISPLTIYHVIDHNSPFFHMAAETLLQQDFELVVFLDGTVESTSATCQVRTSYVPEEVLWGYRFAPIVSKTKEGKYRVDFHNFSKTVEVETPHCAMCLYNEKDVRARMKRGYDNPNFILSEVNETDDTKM
14-3-3 Bad PPI: disrupts binding of bovine 14-3-3 zeta to phospho-Bad peptide | P63103 | TR-FRET 14-3-3zeta/Dy647-pBad peptide displacement, 1 h | inhibition, % at 21.7 µM | 0.71% of 220,000 active;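 active = inhibition above about 70%, limit read from the data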
Target sequence (P63103 whole entry, looked up): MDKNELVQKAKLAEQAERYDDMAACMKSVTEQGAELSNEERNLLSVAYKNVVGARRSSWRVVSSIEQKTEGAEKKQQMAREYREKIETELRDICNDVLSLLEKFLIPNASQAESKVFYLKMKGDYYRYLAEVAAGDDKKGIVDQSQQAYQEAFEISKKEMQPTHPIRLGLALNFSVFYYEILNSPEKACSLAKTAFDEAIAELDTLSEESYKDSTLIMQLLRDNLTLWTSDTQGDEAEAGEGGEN
WT yeast gro inh: growth inhibition of WT yeast, mitochondrial fusion screen; AID 1362; inhibition, % at 10 µM; mitochondrial fusion phenotypic screen, WT strain; 2.1% of 190,000 active; in the data active = inhibition above about 58%; tested in S. cerevisiae
p47phox inh: p47phox (human) inhibition; P14598; p47phox/p22phox peptide binding, fluorescence polarization, 2 h; inhibition, % at 24.7 µM; 0.53% of 220,000 active; AID 1274;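 active = inhibition above about 30%, limit read from the data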
RBBP9 inhibitor: blocks human serine hydrolase RBBP9 | inhibition, % at 7.94 µM | AID 1515 | 0.2% of 220,000 active | O75884 | recombinant RBBP9, FP-Rh probe fluorescence polarization;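 active = inhibition above the campaign mean of all tested compounds plus 3 SD, cut at about 14% in these data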
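Measured by: FP readout at 525/598 nm; material: recombinant human RBBP9; also added: Serine-hydrolase probe FP-Rh, 375 nM pre-mixing; medium: Tris buffer pH 8.0, NaCl, Pluronic; replication: one well per compound; doses: one concentration, 7.94 µM nominal, 0.794% DMSO; timing: preincubation 30 min plus labeling 45 min at 25 °C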
Each line names hits and unclear results; the compound was inactive in the other large screens; [ ] = another dose, or the depositor's remark.

Fc1cccc(Cc2noc(CN3CCC(c4ccncc4)CC3)n2)c1	none
CCN1CCN(Cc2ccc(NC(=O)c3cc(NC(=O)c4cnn(-c5ccccc5)c4N)cc(OC)c3)cc2C(F)(F)F)CC1	none (no result: ROMK primary, WT yeast gro inh, RBBP9 inhibitor)
CCOc1ncccc1C(=O)OCC(=O)c1cccc(Br)c1	none
Cc1cc(C)c(NC2=NCC(=O)N2C2CCCCC2)c(C)c1	WT yeast gro inh 68
O=C(COC(=O)c1ccccn1)Nc1cccc(Cl)c1	p47phox inh 36 (no result: ROMK primary)
Cc1ccc[n+](CC(=O)Nc2cc(C(F)(F)F)ccc2N2CCOCC2)c1	none
CCCCN(CCCC)C(=S)N/N=C/c1c(C)[nH]n(-c2ccccc2)c1=O	Cl transport mod 23 (no result: ROMK primary)
CC(=O)N1N=C(c2cccc([N+](=O)[O-])c2)OC1c1cccc(Br)c1 (centres undefined)	WT yeast gro inh 66 (no result: Cl transport mod, ROMK primary)
O=C(O)c1cccc(-n2c(-c3cnccn3)n[nH]c2=S)c1	none
O=c1c2ccccc2nc(CSc2nnnn2-c2ccccc2)n1-c1ccccc1Cl	p47phox inh 40
CC1CCCN(C(=O)N2c3ccccc3Sc3ccccc32)C1 (centres undefined)	WT yeast gro inh 69.4
COc1ccc(C(=O)NNC(=O)c2ccc(S(=O)(=O)N3CCCCC3)cc2)cc1	none
Cc1onc(-c2c(F)cccc2Cl)c1C(=O)ONC(=O)c1ccco1	none (no result: WT yeast gro inh)
O=[N+]([O-])c1cccnc1N1CCC(c2cc(-c3ccc(Cl)cc3)n[nH]2)CC1	WT yeast gro inh 72
O=[N+]([O-])c1ccc(C2Oc3ccccc3C3CC(c4ccccc4)=NN32)s1 (centres undefined)	none
O=S(=O)(Cc1ccccc1)NCC1CCCO1 (centres undefined)	none (no result: ROMK primary)
NC(=O)CCCc1nc(-c2ccccc2Cl)no1	none (no result: ROMK primary)
CN1CC(c2ccccc2)C2(SC(=S)N(Cc3ccco3)C2=O)C12C(=O)Nc1ccccc12 (centres undefined)	WT yeast gro inh 80
CC(C(=O)Nc1ccccc1-c1ccccc1)N1CCN(C(=O)c2ccccc2)CC1 (centres undefined)	none (no result: ROMK primary, WT yeast gro inh)
Cc1ccc(-c2n[nH]c(=S)n2C)cc1	none (no result: Cl transport mod)
CCCNC(=O)c1nn2cc(Br)cnc2c1Br	none (no result: Cl transport mod, ROMK primary)
CCN1CCN(c2cc(-c3ccccc3)nc3cc(-c4cccc(F)c4)nn23)CC1	WT yeast gro inh 81.9
Cc1ccc(-c2nc(CSc3nc4ccccc4c(=O)n3CCO)cs2)cc1	WT yeast gro inh 60.3 (no result: ROMK primary)
Nc1cc(=O)[nH]c(SCc2csc(-c3ccccc3)n2)n1	none
O=C(Nc1ccc(-n2nncc2-c2ccco2)cc1)c1cc2ccccc2oc1=O	14-3-3 Bad PPI 79[fluorescence artefact?] (no result: ROMK primary)
c1cc2c(cc1C1CCCCC1)c1c3n2CCN=C3CCC1	WT yeast gro inh 93
COc1ccc(Br)cc1CN1CCCC(C(=O)N2CCCCC2)C1 (centres undefined)	14-3-3 Bad PPI 73
CCn1c(CNc2ccc(Cl)cc2)nnc1SCC(=O)OC1CCCCC1	ROMK primary -4.16
CCN(CC)c1ccc(/C=N/NC(=O)Nc2ccccc2)cc1	none (no result: Cl transport mod, ROMK primary)
Cc1ccc2[nH]c(O)c(N=Nc3nc4ccccc4s3)c2c1	Cl transport mod 40 (no result: ROMK primary, WT yeast gro inh)
Nc1cccc(C(=O)N/N=C/c2ccsc2)c1	none
COC(=O)N/N=C/c1cc(C)n(-c2ccc(F)cc2)c1C	none (no result: ROMK primary)
OCCC1CN(Cc2cc(F)ccc2-n2cccn2)CCN1Cc1ccc(F)cc1 (centres undefined)	none (no result: ROMK primary, WT yeast gro inh)
CCOC(=O)C1=C(C)NC(C)=C(C(=O)OC)C1c1cccc([N+](=O)[O-])c1 (centres undefined)	none (no result: ROMK primary)
Cc1ccc(C)c(Cn2cnc3c(cnn3C(C)(C)C)c2=O)c1	WT yeast gro inh 61.0 (no result: Cl transport mod)
O=C(Nc1ccccc1Cl)Oc1ccc(-c2ccccc2)cc1	none (no result: ROMK primary, WT yeast gro inh)
CCCCCCCSc1nsc(N)n1	WT yeast gro inh 66 (no result: ROMK primary)
COc1ccc(OC)c(NC(=O)COC(=O)c2ccc(-n3cnnn3)cc2)c1	none
CCOc1cc2c(cc1OCC)C(c1ccccc1OC)OC(=O)C2 (centres undefined)	none
COc1ccc(-n2cc(CN3CCCC3)c(-c3cccc(F)c3)n2)cc1	none (no result: ROMK primary)
O=c1c2ccccc2n(Cc2cccc(F)c2)c(=O)n1C1CCCC1	WT yeast gro inh 76 (no result: Cl transport mod, ROMK primary)
CC1=C(C(=O)Nc2ccccc2C(F)(F)F)C(c2sccc2C)NC(=S)N1 (centres undefined)	none
O=C(Nc1cccc(NC(=O)c2ccc(Br)o2)n1)c1ccc(Br)o1	14-3-3 Bad PPI 75 (no result: ROMK primary)
COc1cccc(C(=O)N2CCN(Cc3ccccc3C(F)(F)F)CC2)c1	14-3-3 Bad PPI 74 (no result: Cl transport mod, ROMK primary)
COc1cc(S(=O)(=O)NC2CCCCC2)c(C)cc1C	none
CN(C)c1ccc(/C=N/NC(=S)NCc2ccccc2)cc1	WT yeast gro inh 70
O=C(Nc1nc2c(s1)CCc1ccccc1-2)c1cccs1	none (no result: Cl transport mod)
CCN(c1ccccc1)S(=O)(=O)c1ccc(Cl)c(NC(=O)CN(C)C2CCN(C)CC2)c1	14-3-3 Bad PPI 90 (no result: WT yeast gro inh)
CCCCn1c(N)c(C(=S)NC(=O)CC(C)C)c(=O)n(C)c1=O	Cl transport mod 24 (no result: ROMK primary)
O=c1c2cc(Cl)ccc2[nH]c(=S)n1Cc1ccco1	Cl transport mod 20 (no result: ROMK primary)
CCOC(=O)c1cnn(-c2ccc(F)cc2)c1N	none
COc1ccc2cc(-c3[nH]ncc3CN3CCCC3c3nonc3C)ccc2c1 (centres undefined)	none
CC1(C)Cc2c(C#N)c(N)sc(=S)c2CS1	p47phox inh 52 (no result: Cl transport mod)
O=c1oc2cc(Oc3ccc(C(F)(F)F)cc3[N+](=O)[O-])ccc2c2c1CCC2	none (no result: ROMK primary)
CC(CC(=O)Nc1ncc([N+](=O)[O-])s1)c1ccccc1 (centres undefined)	ROMK primary -4.4 (no result: Cl transport mod)
Cc1ccc(Cl)cc1NC(=O)CCN1C(=O)C2C3CCC(C3)C2C1=O (centres undefined)	none
COC(=O)n1c(=O)oc2ccccc21	none (no result: Cl transport mod)
CCOC(=O)c1c(-c2ccccc2)csc1NC(=O)CSc1nnc(C)s1	none
COc1ccc(-c2nc(N)ncc2-c2csc(C)n2)c(O)c1OC	none
CCOC(=O)c1sc(N)nc1C(C)(C)C	14-3-3 Bad PPI 74 (no result: ROMK primary)
CCN=C1NN=C(c2cc(C)n(CCc3ccccc3)c2C)CS1	14-3-3 Bad PPI 92
CCOP(=O)(OCC)c1nc(-c2cccc3ccccc23)oc1NCCc1ccc(OC)cc1	WT yeast gro inh 70.2 (no result: ROMK primary)
CCCOc1ccc(N)cc1N	14-3-3 Bad PPI 92[fluorescence artefact?]
CCC1=[N+](C)CCn2c(C)ccc21	14-3-3 Bad PPI 77.2[fluorescence artefact?]
O=C(Nc1ccccc1N1CCCCC1)c1ccccc1F	WT yeast gro inh 81 (no result: Cl transport mod)
CC(C)(C)c1ccc(OCCNC(=S)Nc2ccccc2)cc1	WT yeast gro inh 81.8 (no result: ROMK primary)
CCOC(=O)c1cc2c(ccn2C)n1Cc1ccccc1Cl	WT yeast gro inh 68.5
CCOc1ccc2ncc(C(=O)c3ccc(OC)cc3)c(N3CCN(CC)CC3)c2c1	none
Oc1cccc(/C=N/N(Cc2ccccc2)c2ccccc2)c1	WT yeast gro inh 90
COc1ccc(NC(=O)COC(=O)Cc2c(F)cccc2Cl)cc1OC	none
